Activity calls are given as the source filed them. The calls are words filed in the database; no cut-off is given here.
What was measured:
PANC-1 [1] = assay: Antiausteritic activity against human PANC1 cells in nutrient-deprived medium assessed as decrease in cell viability measured after 24 hrs by WST-8 assay; type: functional
PANC-1 [2] = assay: Inhibition of colony formation in human PANC1 cells after 10 days by crystal violet staining based assay; type: functional, cell-based
Summary of the method: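 500 cells/well plated in DMEM and allowed to attach for 24 h at 37 °C, 5% CO2. Treated at 12.5, 25 and 50 μM in DMEM and grown for 10 days. Cells washed with PBS, fixed in 4% formaldehyde, stained with crystal violet for 10 min. Three independent repeats.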

PANC-1 [3] = assay: Antiausteritic activity against human PANC1 cells in nutrient-deprived medium assessed as changes in cell morphology at 5 uM after 24 hrs by ethidium bromide/acridine orange staining based phase contrast microscopy; type: functional
Summary of the method: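 PANC-1 seeded in 60 mm dishes (1 × 10^6), grown 24 h in DMEM at 37 °C, 5% CO2, washed twice with PBS, then switched to NDM with or without compound. After 24 h, EB/AO reagent added for 5 min. Imaged at 40× in fluorescence and phase-contrast modes. AO marks live cells green, EB marks dead cells red.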

Row | Compound | PC50 (PANC-1 [1]) [µM] | inhibition (PANC-1 [2]) | Activity (PANC-1 [3])
1 | CC(=O)OC/C(=C\CC[C@@H](C)[C@H]1CC[C@@]2(C)[C@@H]3CC[C@H]4C(C)(C)C(=O)CC[C@@]45C[C@@]35CC[C@]12C)C(=O)O | 77.5 | – | –
2 | CC(=O)OC/C(=C\CC[C@@H](C)[C@H]1CC[C@@]2(C)[C@@H]3CC[C@H]4C(C)(C)[C@@H](O)CC[C@@]45C[C@@]35CC[C@]12C)C(=O)O | 22.6 | – | –
3 | COC(=O)OC/C(=C\CC[C@@H](C)[C@H]1CC[C@@]2(C)[C@@H]3CC[C@H]4C(C)(C)C(=O)CC[C@@]45C[C@@]35CC[C@]12C)C(=O)O | 32.9 | – | –
4 | CC(=O)/C=C/C[C@@H](C)[C@H]1CC[C@@]2(C)[C@@H]3CC[C@H]4C(C)(C)[C@@H](O)CC[C@@]45C[C@@]35CC[C@]12C | 16.4 | – | –
5 | C/C(=C\C(O)C[C@@H](C)[C@H]1CC[C@@]2(C)[C@@H]3CC[C@H]4C(C)(C)C(=O)CC[C@@]45C[C@@]35CC[C@]12C)C(=O)O (some centres undefined) | 16.8 | – | –
6 | C[C@H](CC/C=C(\CO)C(=O)O)[C@H]1CC[C@@]2(C)[C@@H]3CC[C@H]4C(C)(C)[C@@H](O)CC[C@@]45C[C@@]35CC[C@]12C | 47.6 | – | –
7 | C/C(=C\C(O)C[C@@H](C)[C@H]1CC[C@@]2(C)[C@@H]3CC[C@H]4C(C)(C)[C@@H](O)CC[C@@]45C[C@@]35CC[C@]12C)C(=O)O (some centres undefined) | 64.4 | – | –
8 | C[C@H](CC/C=C(\CO)C(=O)O)[C@H]1CC[C@@]2(C)[C@@H]3CC[C@H]4C(C)(C)C(=O)CC[C@@]45C[C@@]35CC[C@]12C | 93.8 | – | –
9 | C[C@H](CC/C=C(\CO)C(=O)O)[C@H]1CC[C@@]2(C)[C@@H]3CC[C@H]4C(C)(C)[C@H](O)CC[C@@]45C[C@@]35CC[C@]12C | 3.7 | – | –
10 | C/C(=C\C(O)C[C@@H](C)[C@H]1CC[C@@]2(C)[C@@H]3CC[C@H]4C(C)(C)[C@H](O)CC[C@@]45C[C@@]35CC[C@]12C)C(=O)O (stereo in doubt; 4) | 16.1 | – | –
11 | C/C(=C\C(O)C[C@@H](C)[C@H]1CC[C@@]2(C)[C@@H]3CC[C@H]4C(C)(C)[C@H](O)CC[C@@]45C[C@@]35CC[C@]12C)C(=O)O (stereo in doubt; 5) [listing 1 of 2 here] | 4.3 | – | –
12 | C/C(=C\C(O)C[C@@H](C)[C@H]1CC[C@@]2(C)[C@@H]3CC[C@H]4C(C)(C)[C@H](O)CC[C@@]45C[C@@]35CC[C@]12C)C(=O)O (stereo in doubt; 5) [listing 2 of 2 here] | – | Dose-dependent effect | Active
13 | COc1cc(C[C@H]2C(=O)OC[C@@H]2Cc2ccc(OC)c(OC)c2)ccc1O [ARCTIGENIN] | 0.8 | – | –
14 | CC(C)=CCC[C@@H](C)[C@H]1CC[C@@]2(C)[C@@H]3CC[C@H]4C(C)(C)C(=O)CC[C@@]45C[C@@]35CC[C@]12C [CYCLOARTENONE] | >100 | – | –
15 | CC(C)=CCC[C@@H](C)[C@H]1CC[C@@]2(C)C3=C(CC[C@]12C)[C@@]1(C)CC[C@H](O)C(C)(C)[C@@H]1CC3 [LANOSTEROL] | 68.7 | – | –
16 | C/C(=C\CC[C@@H](C)[C@H]1CC[C@@]2(C)[C@@H]3CC[C@H]4C(C)(C)[C@@H](O)CC[C@@]45C[C@@]35CC[C@]12C)C(=O)O [MANGIFEROLIC ACID] | >100 | – | –
17 | C/C(=C\CC[C@@H](C)[C@H]1CC[C@@]2(C)[C@@H]3CC[C@H]4C(C)(C)C(=O)CC[C@@]45C[C@@]35CC[C@]12C)C(=O)O [MANGIFERONIC ACID] | >100 | – | –
18 | CC(=O)O[C@H]1C(=O)[C@@]2(C)[C@H]([C@H](OC(=O)c3ccccc3)[C@]3(O)C[C@H](OC(=O)[C@H](O)[C@@H](NC(=O)c4ccccc4)c4ccccc4)C(C)=C1C3(C)C)[C@]1(OC(C)=O)CO[C@@H]1C[C@@H]2O [PACLITAXEL] | >100 | – | –

Reference: ChEMBL document CHEMBL4190303, “Chemical Constituents of Propolis from Vietnamese Trigona minor and Their Antiausterity Activity against the PANC-1 Human Pancreatic Cancer Cell Line” (2017)
